# In the library only some 3.5% were active in any assay of this set; here they are far more common.
# MrgX1 antagonist = antagonists of human MrgX1 receptor; B-score at 10 µM; MRGX1-HEK293 calcium flux, Fluo-4, BAM8-22 antagonism; hits give low values; 310,000 tested, 1.3% active;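 active = calcium-response B-score plate-corrected more than 3 library SD below zero, starting fluorescence within 5 deviations, no agonist response on first addition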;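 note: peak minus trough fluorescence over baseline after final BAM8-22 challenge near maximal dose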
# Target sequence (Q96LB2 whole entry, looked up): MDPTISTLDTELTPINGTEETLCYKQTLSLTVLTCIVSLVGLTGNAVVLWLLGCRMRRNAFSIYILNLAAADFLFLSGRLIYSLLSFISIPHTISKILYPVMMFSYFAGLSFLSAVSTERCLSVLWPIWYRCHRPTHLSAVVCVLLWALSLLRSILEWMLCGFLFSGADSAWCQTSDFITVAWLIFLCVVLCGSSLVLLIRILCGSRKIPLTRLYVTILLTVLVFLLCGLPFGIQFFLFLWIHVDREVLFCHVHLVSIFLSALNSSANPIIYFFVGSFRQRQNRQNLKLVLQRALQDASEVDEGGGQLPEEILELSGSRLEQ
# RGS4 pot = potentiators or activators of RGS4. 310,000 tested, 0.92% active. AID 463111. HEK293 M3R/inducible RGS4, carbachol calcium flux Fluo4; hits give low values. B-score at 10 µM;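 active = B-score of the integrated calcium signal more than 4 SD below the library mean, with starting fluorescence not abnormally high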;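 note: negative B-score means reduced calcium response which marks RGS4 activation or potentiation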
#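 Detection: kinetic calcium fluorescence imaging with Fluo4-AM dye, 2 µM / Material: HEK293 cells with stable M3R and inducible RGS4 / Schedule: recording 10 s baseline at 1 Hz, 100 s post-agonist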
# RGS4 inh = human RGS4 inhibition. P49798. HEK293 M3R/RGS4 inducible, Fluo-4 calcium flux; hits give high values; triggered by carbachol at its EC20. B-score at 10 µM. 310,000 tested, 0.45% active. AID 463165;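 active = B-score, a plate-corrected calcium signal, over three deviations above library mean, with baseline fluorescence within five deviations of library mean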;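 note: RGS4 expression induced by doxycycline in cells with stable M3 receptor; B-score is computed from the integrated fluorescence ratio over baseline after carbachol; higher B-score means a larger calcium signal and so more RGS4 inhibition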
# MrgX1 agonist = human MrgX1 receptor agonism, primary screen; Q96LB2; MrgX1-HEK293 cells, Fluo-4 calcium fluorescence, agonist mode; hits give high values; B-score at 10 µM; 310,000 tested, 0.44% active;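 active = calcium response B-score plate-corrected fluorescence ratio at least 3 library SD, with starting fluorescence B-score inside 5 SD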
#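 Test system: HEK293 cells stably expressing human MrgX1 receptor; amount: 15,000 cells per well; doses: compound delivered in addition one of three; times: overnight plating before 1 h dye loading; detection: Fluo-4 NW calcium-flux fluorescence, kinetic read; read-out basis: B-scored fluorescence response ratio; controls: positive and negative controls per plate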
# MrgX1 PAM = allosterically activates human MrgX1 receptor signaling. Q96LB2. MrgX1-HEK293, Fluo-4 calcium flux, FDSS; hits give high values. B-score at 10 µM. 310,000 tested, 0.63% active. AID 588675;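 active = plate-corrected calcium response at least 3 library SD above typical, normal starting fluorescence, not activating the receptor alone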;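 note: compound read alongside a low EC10 to EC30 dose of BAM8-22 agonist; peak minus trough fluorescence over baseline measured at the second addition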
# MrgX1 allo conf = reconfirmed allosteric activator of human MrgX1 receptor. shares compounds with MrgX1 PAM. MrgX1-HEK293, Fluo-4 calcium fluorescence, FDSS. activation (ratio percentage), % at 10 µM. 1,200 tested, 13% active. AID 602413;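 active = ratio at least 3 SD above the weak peptide control, stable starting fluorescence, no direct agonism earlier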;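 note: compound followed by low BAM8-22 agonist challenge near EC20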
# HEK293 Ca flux = activity in parental HEK293 cells lacking MrgX1. shares compounds with MrgX1 antagonist. Fluo-4 calcium fluorescence, FDSS. fluorescence ratio F(max-min)/F0 at 10 µM. 4,000 tested, 2% active. AID 624111;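 active = duplicate-averaged calcium fluorescence ratio at least three times the standard deviation of buffer wells, a nonspecific response in parental cells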
# HEK293 Ca counter = activity in parental HEK293 cells without MrgX1; shares compounds with MrgX1 antagonist; fluorescence ratio F(max-min)/F0 at 10 µM; AID 624114; parental HEK293 calcium flux, Fluo-4 fluorescence ratio; hits give high values; 4,000 tested, 0.4% active;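 active = calcium fluorescence ratio, averaged over duplicates, at least 3 SD of the buffer-well ratio, meaning a nonspecific response in receptor-free cells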;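 note: untransfected parental HEK293 lacking MrgX1 used as counterscreen for MrgX1 allosteric activators; fluorescence change taken during the second addition on a kinetic imager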
# HEK293 Ca cntr2 = activity in parental HEK293 cells lacking MrgX1 receptor | shares compounds with MrgX1 antagonist | Fluo-4 calcium fluorescence (FDSS); hits give high values | fluorescence ratio F(max-min)/F0 at 10 µM | 4,000 tested, 8.7% active;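 active = calcium fluorescence ratio at least three times the spread of buffer wells, meaning a non-specific response in parental cells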
# An asterisk follows results filed as active; i = inactive; x = not tested or not shown.
SMILES,MrgX1 antagonist,RGS4 pot,RGS4 inh,MrgX1 agonist,MrgX1 PAM,MrgX1 allo conf,HEK293 Ca flux,HEK293 Ca counter,HEK293 Ca cntr2
Cc1ccc2c(c1)N(CC(=O)NC(C)CCc1ccccc1)C(=O)c1cccnc1O2 (configuration not stated),i,i,i,i,i,x,x,x,x
CC(=O)N1CCc2cc(S(=O)(=O)NCC(=O)NCc3ccc(F)cc3)ccc21,i,i,i,i,i,x,x,x,x
Nc1ccc(Oc2ccc(Br)cc2)cc1,i,i,i,i,8.42*,i,i,i,i
c1cc2c(cc1OCCNC1CCCC1)CCC2,i,i,i,i,i,x,x,x,x
c1ccc(-c2cc3c(N4CCCCC4)ncnc3s2)cc1,i,i,i,i,8.89*,i,i,i,i
COc1ccc(N2CCN(CC(O)COCc3ccccc3)CC2)cc1 (configuration not stated),i,i,i,i,7.67*,i,i,i,i
CCN(CC)S(=O)(=O)c1cccc(NC2=NCC(C)S2)c1 (configuration not stated),i,i,i,i,9.13*,i,i,i,i
Cc1cccc(C(=O)Nc2nsc(N)n2)c1,i,i,i,i,i,x,x,x,x
Cc1ccc(NC(=O)C(=O)NCCOc2ccc(Cl)cc2)c(C)c1,i,i,i,i,9.61*,i,i,i,i
CCCc1c(C(=O)Nc2ccc(F)cc2F)cnn1-c1ccccc1,i,i,i,i,11.5*,i,i,i,i
CSc1ccc(CN2CCC(n3nccc3NC(=O)c3ccccc3C)CC2)cc1,i,i,i,i,i,x,x,x,x
O=C(NCc1ccccn1)c1ccc(OC2CCN(Cc3cccs3)CC2)cc1,i,i,i,i,i,x,x,x,x
COc1ccccc1NC(=O)CSc1nnnn1-c1ccc(C(=O)O)cc1,i,i,i,i,i,x,x,x,x
CCCN(CC(=O)Nc1ccccc1C)C(=O)COc1ccc2c(c1)CCC2,i,i,i,i,i,x,x,x,x
COc1ccccc1-n1c(C)cc(/C=C2/C(=N)N3C(=NC2=O)SN=C3S(C)(=O)=O)c1C,i,i,i,i,20.8*,i,i,i,i
O=C(CSc1ccccc1)Nc1ccccc1N1CCOCC1,i,i,i,i,8.55*,i,i,i,i
CCOc1ccc(N=c2scc(-c3ccccc3)n2CCO)cc1,i,i,i,i,i,x,x,x,x
O=C(c1cc2cc(F)ccc2[nH]1)N1CCCC(Nc2ccc(F)cc2)C1 (configuration not stated),i,i,i,i,12.6*,i,i,i,i
C=CCn1c(SCC(=O)Nc2sccc2C(N)=O)nc2sc(CC)cc2c1=O,i,i,i,i,i,x,x,x,x
CN(C)c1ccc(CNC2CC(C)(C)NC(C)(C)C2)cc1,i,i,i,i,i,x,x,x,x
Cc1ccc(Nc2cc(C)c3ccc(O)cc3n2)cc1C,i,i,i,i,10.2*,i,i,i,i
Cc1cccc(C)c1NC(=O)CN(C)C(=O)c1ccc2nc[nH]c2c1,i,i,i,i,i,x,x,x,x
O=C(OCC(=O)N(CCc1ccccc1)Cc1ccccc1)c1ccccc1O,i,i,i,i,i,x,x,x,x
CC(Oc1ccc(F)cc1)C(=O)Nc1ccccc1N1CCCCC1 (configuration not stated),i,i,i,i,12.2*,i,i,i,i
CS(=O)(=O)n1nc(OC(=O)c2cccc3ccccc23)cc1N,i,i,i,i,6.54*,14.0%*,i,i,i

# From PubChem
